According to ChEMBL document CHEMBL1127498, “Synthesis and DNA-sequence selectivity of a series of mono- and difunctional 9-aminoacridine nitrogen mustards” (J Med Chem, 1994):

System: HT-29
Assay: Concentration required to inhibit colony formation by 50% in human colon carcinoma HT-29 cells
Format: functional, cell-based
Outline: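 HT-29 cells grown in Eagle's MEM with 15% heat-inactivated FBS. Exponential-phase cells (2 × 10⁵/mL) plated, treated 16-20 h later with a range of drug concentrations for 30 min at 37 °C in medium with 1% serum. Washed twice, trypsinized, replated in triplicate at 10^2, 10^3, 10^4 cells/25-cm² flask for colony counts. At least two independent experiments; untreated plating efficiency 40-65%.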

Compared with `CCN(CCCl)CCNc1c2ccccc2nc2ccc(OC)cc12`, `CCN(CCCl)CCCNc1c2ccccc2nc2ccc(OC)cc12` is 3-fold lower in IC50: 1100 nM for the first, 370 nM for the second.

`CCN(CCCl)CCCCCCNc1c2ccccc2nc2ccc(OC)cc12` and `CCN(CCCl)CCCCCNc1c2ccccc2nc2ccc(OC)cc12` are within 1.5-fold of each other in IC50: 750 nM for the first, 700 nM for the second.

Compared with `CCN(CCCl)CCCCNc1c2ccccc2nc2ccc(OC)cc12`, `COc1ccc2nc3ccccc3c(NCCCCN(CCCl)CCCl)c2c1` is 25-fold lower in IC50: 250 nM for the first, 10 nM for the second. The second is the more potent here.

Compared with `COc1ccc2nc3ccccc3c(NCCN(CCCl)CCCl)c2c1`, `COc1ccc2nc3ccccc3c(NCCCN(CCCl)CCCl)c2c1` is 5.5-fold lower in IC50: 110 nM for the first, 20 nM for the second. The second is the more potent here.

Compared with `COc1ccc2nc3ccccc3c(NCCCCCN(CCCl)CCCl)c2c1`, `COc1ccc2nc3ccccc3c(NCCCCCCN(CCCl)CCCl)c2c1` is 2-fold higher in IC50: 30 nM for the first, 60 nM for the second. The first is the more potent here.

`CCN(CC)CCCC(C)Nc1c2ccc(Cl)cc2nc2ccc(OC)cc12` (stereo unspecified) [QUINACRINE] showed an IC50 of 55000 nM.
